The test system of assay [1] is RAW264.7. As to the kind of experiment: Suppression of LPS-induced NO production in mouse RAW264.7 cells by fluorometric assay. The assay is classed as functional, cell-based. The gist of the method:
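RAW264.7 cells were seeded at 1 × 10⁵ cells/well and incubated overnight. Supernatant was removed and cells were stimulated with 10 ng/mL LPS plus graded compound concentrations for 20 h at 37 °C, 5% CO₂. The medium was phenol red-free RPMI1640 with 1% heat-inactivated FBS. Compounds came from 10 mM DMF stocks diluted in medium. Supernatant nitrite was read with DAN, then NaOH, as fluorescence at ex 355/em 460 nm.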

The subject of assay [2] is RAW264.7. The assay is described as follows: Suppression of LPS-induced TNFalpha production in mouse RAW264.7 cells. Type of assay: functional, cell-based. The essentials: (§1)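 IC50 is the concentration cutting TNF-α or IL-6 production to 50% of control. Values are means ± SD from three or four experiments.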
For assay [3], the system named is RAW264.7. As to the kind of experiment: Suppression of LPS-induced IL6 production in mouse RAW264.7 cells. Type of assay: functional, cell-based. The gist of the method: as §1
The test system of assay [4] is Mus musculus. As to the kind of experiment: Protective effect against lethal septic shock in mouse endotoxin shock model assessed as survival at 10 mg/kg, iv. The assay is classed as functional, organism-based. Also on record: dose 10 mg/kg. The essentials: (§2)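 Mice got a lethal LPS dose of 7 mg/kg ip. Compound was given iv 1 h before LPS, in 10% (w/v) glucuronylglucosyl-β-cyclodextrin sodium salt. Survival was recorded over 7 days after LPS, with 7–10 mice per group.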

In assay [5] the test system is Mus musculus. The assay is described as follows: Suppression of LPS-induced serum NO production in mouse endotoxin shock model at 10 mg/kg, iv administered 1 hr before LPS challenge by fluorometric assay.
Assay [6] has as its system Mus musculus. As to the kind of experiment: Protective effect against lethal septic shock in iv dosed mouse endotoxin shock model. The assay is classed as functional. The essentials: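 Mice challenged with a lethal dose of LPS (7 mg/kg ip). Compounds were dissolved in 10% (w/v) glucuronylglucosyl-beta-cyclodextrin sodium salt and given intravenously at 1, 3 and 10 mg/kg, 1 h before LPS. Vehicle-dosed mice served as controls. Survival was recorded for 7 days after challenge and reported as survivors/total. ED50 is given in mg/kg.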

For assay [7], the system named is Mus musculus. The assay is described as follows: Suppression of LPS-induced serum NO production in mouse endotoxin shock model at 1 mg/kg, iv administered 1 hr before LPS challenge by fluorometric assay.
Assay [8] relates to Mus musculus. As to the kind of experiment: Protective effect against lethal septic shock in mouse endotoxin shock model assessed as survival at 1 mg/kg, iv. Type of assay: functional, organism-based. Also noted: dose 1 mg/kg. The essentials: as §2
Assay [9] deals with Mus musculus. The assay is described as follows: Suppression of LPS-induced serum NO production in mouse endotoxin shock model at 3 mg/kg, iv administered 1 hr before LPS challenge by fluorometric assay.

Where only a bound is given, the exact number is not on record here.

In assay [1] (Mus musculus, RAW264.7), `CC(C)OC(=O)C1=CCCCC1S(=O)(=O)Cc1ccc(F)cc1Cl` (stereo not given) showed an IC50 of 100 nM.
The same measure, in the same setting: to `CCOC(=O)C1=CCCCC1S(=O)(=O)Cc1cccc(Cl)c1F` (stereo not given) belongs 12 nM; to `CCOC(=O)C1=CCCCC1S(=O)(=O)Cc1cc(Cl)ccc1F` (stereo not given), 23 nM.
Same read-out and setting: to `CCOC(=O)C1=CCCCC1S(=O)(=O)Cc1ccsc1` (stereo not given) belongs 105 nM.
For the compound `CCOC(=O)C1=CCCCC1S(=O)(=O)Cc1ccccc1Cl` (stereo in doubt; 10e), the IC50 in assay [1] (raw264.7) was 14 nM.
Regarding `CCOC(=O)C1=CCCCC1SCc1ccc(F)cc1Cl` (stereo not given), in [1] (Mus musculus, RAW264.7), inhibition was half-maximal at 5640 nM (IC50).
For `CCOC(=O)C1=CCCCC1S(=O)(=O)Cc1cccc(F)c1F` (stereo not given), the IC50 in [1] (Mus musculus, RAW264.7) is 100 nM.
Same read-out and setting: the figure for `CCOC(=O)C1=CCCCC1S(=O)(=O)Cc1cccc(Cl)c1` (stereo not given) is 14 nM; for `CCOC(=O)C1=CCCCC1S(=O)(=O)Cc1ccc(Cl)cc1Cl` (stereo not given) it is 60 nM; for `CCOC(=O)C1=CCCCC1S(=O)(=O)Cc1ccc(Cl)c(Cl)c1` (stereo not given) it is 53 nM.
For `CCOC(=O)C1=CCCCC1S(=O)(=O)C(C)c1ccc(F)cc1Cl` (stereo in doubt; 22a), the IC50 was determined as 42 nM in assay [2], 14 nM in [1] (raw264.7) and 5.8 nM in [3].
In [1] (Mus musculus, RAW264.7), `CCOC(=O)C1=CCCCC1S(=O)(=O)Cc1cc2ccccc2o1` (stereo not given) returned an IC50 of 134 nM. That is a sub-micromolar value.
`CCOC(=O)C1=CCCCC1S(=O)(=O)Cc1ccc(F)cc1Cl` (stereo in doubt; (-)-10a): the IC50 in assay [1] (raw264.7) came out at 10000 nM.
For the compound `CCOC(=O)C1=CCCCC1S(=O)(=O)Cc1cccc(Cl)c1Cl` (stereo not given), in assay [1] (Mus musculus, RAW264.7), the IC50 was determined as 65 nM.
Regarding `CCOC(=O)C1=CCCCC1S(=O)(=O)Cc1ccc(F)cc1Cl` (single isomer, unassigned; (+)), the IC50 in [1] (raw264.7) was 5.7 nM.
`CCOC(=O)C1=CCCCC1S(=O)(=O)Cc1ccc(Cl)cc1F` (stereo not given): the midpoint of inhibition in assay [1] (Mus musculus, RAW264.7), the IC50, lay at 104 nM.
`CCOC(=O)C1=CCCCC1S(=O)(=O)C(C)c1ccc(F)cc1Cl` (stereo in doubt; 22b): it took 102 nM to reach half-maximal inhibition in assay [1] (raw264.7) (IC50).
In assay [1] (Mus musculus, RAW264.7), `CCOC(=O)C1=CCCCC1S(=O)(=O)Oc1ccc(F)cc1Cl` (stereo not given) displayed an IC50 of 904 nM.
In turn, `CCOC(=O)C1=CCCCC1S(=O)(=O)Cc1ccccc1Cl` (single isomer, unassigned; (+)) displayed an IC50 in [1] (raw264.7) of 11 nM.
`CCOC(=O)C1=CCCCC1S(=O)(=O)Cc1ccncc1` (stereo not given): the IC50 in assay [1] (Mus musculus, RAW264.7) came to 1410 nM.
With `CCOC(=O)C1=CCCCC1S(=O)(=O)Cc1c[nH]c2ccccc12` (stereo not given), the midpoint of inhibition in assay [1] (Mus musculus, RAW264.7), the IC50, lay at 1010 nM.
The same measure, in the same setting: the figure for `CCCCOC(=O)C1=CCCCC1S(=O)(=O)Cc1ccc(F)cc1Cl` (stereo not given) is 103 nM; for `CCOC(=O)C1=CCCCC1S(=O)(=O)C(CF)c1ccc(F)cc1Cl` (stereo in doubt; 26b) it is 729 nM.
For `CCOC(=O)C1=CCCCC1S(=O)(=O)Cc1ccccc1Cl` (single isomer, unassigned; (-)), the IC50 in [1] (raw264.7) worked out at 1200 nM.
`CCCC(=O)C1=CCCCC1S(=O)(=O)Cc1ccc(F)cc1Cl` (stereo not given) came in with an IC50 in assay [1] (Mus musculus, RAW264.7) of 11 nM.
The same measure, in the same setting: the figure for `CCOC(=O)C1=CCCCC1S(=O)(=O)Cc1ccc(Cl)cc1` (stereo not given) is 101 nM.
In [1] (raw264.7), `CCOC(=O)C1=CCCCC1S(=O)(=O)C(C)c1ccccc1` (stereo in doubt; 19a) returned an IC50 of 100 nM.
For `CCOC(=O)C1=CCCCC1S(=O)(=O)Cc1ccccc1F` (stereo not given), 97 nM corresponded to half-maximal inhibition in [1] (Mus musculus, RAW264.7) (IC50).
For the compound `CCOC(=O)C1=CCCCC1S(=O)(=O)C(C)c1ccc(F)cc1Cl` (single isomer, unassigned; (+)), it took 4 nM to reach half-maximal inhibition in assay [1] (raw264.7) (IC50).
`CCOC(=O)C1=CCCCC1S(=O)(=O)Cc1ccc(F)cc1F` (stereo not given) gave an IC50 in assay [1] (Mus musculus, RAW264.7) of 14 nM.
On to `CCOC(=O)C1=CCCC[C@H]1S(=O)(=O)[C@@H](C)c1ccc(F)cc1Cl`, for which the values for the IC50 in assay [2] and in assay [3] were 20 nM and 1.8 nM, respectively. The Activity result in assay [4] is “Non-toxic”; in assay [8], “Toxic”. Moreover, the inhibition in vivo at 10 mg/kg in [5] was 78%. The compound also came in with an ED50 in assay [6] of 5.6 mg/kg. Besides, in [7], the inhibition in vivo at 1 mg/kg is -10.1%. Moreover, the inhibition in vivo at 3 mg/kg in [9] came out at 55.7%.
Consider `CCCOC(=O)C1=CCCCC1S(=O)(=O)Cc1ccc(F)cc1Cl` (stereo not given), for which 14 nM corresponded to half-maximal inhibition in [1] (Mus musculus, RAW264.7) (IC50).
The compound `CCOC(=O)C1=CCCCC1S(=O)(=O)C(C)c1ccccc1` (stereo in doubt; 19b) showed an IC50 in assay [1] (raw264.7) of 1320 nM.
In assay [1] (Mus musculus, RAW264.7), `CCOC(=O)C1=CCCCC1S(=O)(=O)Cc1ccccc1` (stereo not given) registered an IC50 of 101 nM. This counts as sub-micromolar.
`CCOC(=O)C1=CCCCC1S(=O)(=O)Cc1coc2ccccc12` (stereo not given) displayed an IC50 in [1] (Mus musculus, RAW264.7) of 106 nM.
The same measure, in the same setting: to `CCC(=O)C1=CCCCC1S(=O)(=O)Cc1ccc(F)cc1Cl` (stereo not given) belongs 64 nM; to `O=S(=O)(Cc1ccc(F)cc1Cl)C1CCCC=C1CO` (stereo not given), over 10000 nM; to `CC(=O)OCC1=CCCCC1S(=O)(=O)Cc1ccc(F)cc1Cl` (stereo not given), over 10000 nM.
For `CCOC(=O)C1=CCCC[C@H]1S(=O)(=O)Cc1ccc(F)cc1Cl`, the values for the IC50 in assay [2] and in [3] were 8.3 nM and 1.5 nM, respectively. Besides, the Activity entry in assay [4] is “Non-toxic”. The inhibition in vivo at 10 mg/kg in [5] worked out at 76%. Also, the ED50 in assay [6] is 1.85 mg/kg. In addition, the inhibition in vivo at 1 mg/kg in [7] came out at 27%. The inhibition in vivo at 3 mg/kg in [9] came out at 54%.
`CCOC(=O)C1=CCCCC1S(=O)(=O)Cc1ccc(F)c(Cl)c1` (stereo not given) registered an IC50 in [1] (Mus musculus, RAW264.7) of 13 nM. This counts as double-digit nanomolar.
As to `CCOC(=O)C1=CCCCC1S(=O)(=O)Cc1ccc(F)cc1Cl` (stereo in doubt; 10a), the IC50 worked out at 21 nM in assay [2], 10 nM in assay [1] (raw264.7) and 4.8 nM in [3].
In assay [1] (Mus musculus, RAW264.7), `CCC(O)C1=CCCCC1S(=O)(=O)Cc1ccc(F)cc1Cl` (stereo not given) yielded an IC50 of over 10000 nM.
Same read-out and setting: to `CCOC(=O)C1=CCCCC1S(=O)(=O)Cc1cc2ccccc2s1` (stereo not given) belongs 101 nM.
`CCOC(=O)C1=CCCCC1S(=O)(=O)C(C)c1ccc(F)cc1Cl` (single isomer, unassigned; (-)): the IC50 in assay [1] (raw264.7) worked out at 1300 nM. In other words, the single-digit micromolar range.
The same measure, in the same setting: to `CCOC(=O)C1=CCCCC1S(=O)(=O)C(CF)c1ccc(F)cc1Cl` (stereo in doubt; 26a) belongs 435 nM.
Regarding `COC(=O)C1=CCCCC1S(=O)(=O)Cc1ccc(F)cc1Cl` (stereo not given), 99 nM corresponded to half-maximal inhibition in [1] (Mus musculus, RAW264.7) (IC50).
Same read-out and setting: to `CCOC(=O)C1=CCCCC1S(=O)(=O)Nc1ccc(F)cc1Cl` (stereo not given) belongs 4.5 nM.
In turn, `CCOC(=O)C1=CCCCC1NS(=O)(=O)c1ccc(F)cc1Cl` (stereo not given) came in with an IC50 in [1] (Mus musculus, RAW264.7) of over 10000 nM.

One may read the IC50 as the concentration needed to halve the response being measured. Broadly, the inhibition in vivo is the drop in the measured response relative to a control, in per cent. The term ED50 denotes the dose at which the effect has come halfway, by size or by number of responders. A high value points to weaker potency.

Source of the values: ChEMBL document CHEMBL1157153, “Novel cyclohexene derivatives as anti-sepsis agents: synthetic studies and inhibition of NO and cytokine production” (Bioorg Med Chem, 2008).
